Measured values from ChEMBL document CHEMBL4229489, “Synthesis and evaluation of camphor and cytisine-based cyanopyrrolidines as DPP-IV inhibitors for the treatment of type 2 diabetes mellitus” (Bioorg Med Chem, 2018).
The source made the active and inactive calls. The calls are words filed in the database; no cut-off is given here.

Tests used:
[1] = target: Dipeptidyl peptidase 4 (Homo sapiens, UniProt P27487); experiment: Inhibition of recombinant human DPP4 using H-Gly-Pro-AMC as substrate measured after 10 mins
Sequence of Dipeptidyl peptidase 4 (P27487 whole entry): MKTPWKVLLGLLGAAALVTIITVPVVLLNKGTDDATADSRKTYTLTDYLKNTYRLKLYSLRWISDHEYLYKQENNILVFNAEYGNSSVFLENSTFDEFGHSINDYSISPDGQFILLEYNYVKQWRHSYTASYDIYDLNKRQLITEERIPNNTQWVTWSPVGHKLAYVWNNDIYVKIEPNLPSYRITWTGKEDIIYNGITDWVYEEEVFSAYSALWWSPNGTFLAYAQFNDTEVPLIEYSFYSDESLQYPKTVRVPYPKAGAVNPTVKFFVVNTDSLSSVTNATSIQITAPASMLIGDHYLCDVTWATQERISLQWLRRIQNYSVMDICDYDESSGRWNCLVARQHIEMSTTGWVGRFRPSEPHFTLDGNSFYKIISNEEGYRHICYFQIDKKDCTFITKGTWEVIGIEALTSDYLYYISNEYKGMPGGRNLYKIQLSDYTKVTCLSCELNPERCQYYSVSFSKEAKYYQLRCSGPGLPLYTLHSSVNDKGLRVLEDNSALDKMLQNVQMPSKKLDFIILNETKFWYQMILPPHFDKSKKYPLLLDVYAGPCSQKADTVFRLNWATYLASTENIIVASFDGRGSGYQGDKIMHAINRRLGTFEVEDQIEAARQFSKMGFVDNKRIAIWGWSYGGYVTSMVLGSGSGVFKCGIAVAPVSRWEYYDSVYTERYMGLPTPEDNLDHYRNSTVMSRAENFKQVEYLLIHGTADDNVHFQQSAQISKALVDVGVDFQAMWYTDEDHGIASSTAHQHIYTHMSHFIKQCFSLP

[2] = test system: Mus musculus; experiment: Hypoglycemic activity in albino CD-1 mouse assessed as reduction in blood glucose level at 10 mg/kg, po pretreated for 0.5 hrs followed by glucose challenge and measured after 30 to 90 mins by OGTT; type: functional, organism-based
Procedure, shortened: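 Male CD-1 albino mice, 25–35 g, randomized by weight into groups of 5, fasted 12 h. Compounds mixed with a few drops of Tween 80 or DMSO, dissolved in distilled water, given orally at 10 mg/kg 0.5 h before an oral glucose load (2.5 g/kg). Controls got vehicle only. Blood glucose read by glucometer at 0, 30, 60, 90 min. Mean ± SD, n = 5.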

N#C[C@@H]1CCCN1C(=O)CN1C[C@H]2C[C@H](C1)c1c(Cl)ccc(=O)n1C2
IC50 [1]: Not Active | Activity [2]: inactive

N#C[C@@H]1CCCN1C(=O)CN1C[C@H]2C[C@H](C1)c1cccc(=O)n1C2
IC50 [1]: Not Active | Activity [2]: inactive

CC1(C)[C@H]2CC[C@]1(C)[C@@H](O)[C@H]2NCC(=O)N1CCC[C@H]1C#N (stereo in doubt)
Activity [2]: Active

CC1(C)[C@@H]2CC[C@@]1(C)[C@H](NCC(=O)N1CCC[C@H]1C#N)C2
Activity [2]: Active

N#C[C@@H]1CCCN1C(=O)CNC12CC3CC(CC(O)(C3)C1)C2
Activity [2]: Active

CC1(C)[C@H]2CC[C@]1(C)[C@@H](NCC(=O)N1CCC[C@H]1C#N)C2
Activity [2]: Active

N#C[C@@H]1CCCN1C(=O)CN1C[C@H]2C[C@H](C1)c1c(Cl)cc(Cl)c(=O)n1C2
IC50 [1]: Not Active | Activity [2]: inactive

CC12CCC([C@H](NCC(=O)N3CCC[C@H]3C#N)C1=O)C2(C)C (single isomer, unassigned)
Activity [2]: Active

N#C[C@@H]1CCCN1C(=O)CN1C[C@H]2C[C@H](C1)c1ccc([N+](=O)[O-])c(=O)n1C2
IC50 [1]: Not Active | Activity [2]: inactive

N#C[C@@H]1CCCN1C(=O)CN1C[C@H]2C[C@H](C1)c1c(Br)cc(Br)c(=O)n1C2
IC50 [1]: Not Active | Activity [2]: inactive
